# WT yeast gro inh: growth inhibition of WT yeast, mitochondrial fusion screen; mitochondrial fusion phenotypic screen, WT strain; inhibition, % at 10 µM; 2.1% of 190,000 active; in the data active = inhibition above about 58%; tested in S. cerevisiae
# RAM inhibit: inhibitors of the yeast RAM network; S. cerevisiae dse1pr::URA3 reporter, 5-FOA growth OD615, 2 d; analog-sensitive cbk1-as2 kinase mutant strain; inhibition, % at 50 µM; 1.8% of 190,000 active; AID 868;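 active = inhibition above a set limit, 3 SD over mean compound inhibition, cut at about 8.4% in these data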;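 note: 0% = DMSO-only wells with no growth and 100% = 10 µM 1-NA-PP1 full growth; inhibition rescues growth on 5-FOA so higher OD means more RAM inhibition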
# Calb biofilm kill: mixtures killing C. albicans biofilm | C. albicans biofilm persisters + clotrimazole, fluorescence viability; primary screen in compound mixtures of four per well | inhibition, % at 7.6 µM | 0.02% of 120,000 active | AID 1242;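 active = inhibition above 30.3% in the primary screen of four-compound pools, then above 30% when the compound was retested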;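 note: compounds exposed to preformed 24 h biofilms for 48 h; 0% = untreated biofilm control and 100% = clotrimazole plus chlorhexidine kill blank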
#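 Test system: C. albicans CAF4-2 wild-type biofilms; buffer or medium: RPMI/MOPS medium, pH 7.0; schedule: 24 h biofilm formation, then 48 h compound exposure, 37 °C; detection: Alamar Blue fluorescence; measure: percent inhibition of biofilm viability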
# Arbovirus anti: blocks arbovirus infection; inhibition, % at 10 µM; AID 1251; arbovirus infection cell-based antiviral screen; 0.37% of 200,000 active; in the data active = inhibition above about 30%
# NCF1 inh: blocks human p47phox regulatory protein of NADPH oxidases | p47phox/p22phox peptide binding, fluorescence polarization, 2 h | inhibition, % at 24.7 µM | 0.53% of 220,000 active;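 active = inhibition above about 30%, limit read from the data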;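 note: 0% = p47phox with labelled peptide and 100% = labelled peptide alone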
# Target sequence (P14598 whole entry, looked up): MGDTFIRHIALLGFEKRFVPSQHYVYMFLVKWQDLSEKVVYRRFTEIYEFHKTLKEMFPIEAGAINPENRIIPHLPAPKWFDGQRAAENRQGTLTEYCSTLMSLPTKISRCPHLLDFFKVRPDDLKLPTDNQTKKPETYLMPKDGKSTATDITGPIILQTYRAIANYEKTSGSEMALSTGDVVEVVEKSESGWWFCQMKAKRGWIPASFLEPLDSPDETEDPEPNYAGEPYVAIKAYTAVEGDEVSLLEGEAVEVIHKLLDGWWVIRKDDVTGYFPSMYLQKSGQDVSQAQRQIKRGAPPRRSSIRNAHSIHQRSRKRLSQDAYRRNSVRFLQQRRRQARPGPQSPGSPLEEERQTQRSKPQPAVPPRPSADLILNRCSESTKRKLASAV
# Hck Nef HTS: blocks Nef-activated human Hck kinase. P08631. Recombinant Hck-YEEI plus Nef, Z-Lyte FRET kinase assay. inhibition, % at 20 µM. 0.68% of 220,000 active. AID 463187;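 active = Hck-Nef kinase inhibition above about 50%, limit read from the data; inactive = inhibition below that limit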;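 note: 0% = DMSO with Hck plus Nef and 100% = Hck alone without Nef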
# Starred values were filed as active, the others as inactive; · = no result shown; + = active, no number. Compounds with a hit are over-represented: about 4.6% of the library has one in this group of screens.
SMILES,WT yeast gro inh,RAM inhibit,Calb biofilm kill,Arbovirus anti,NCF1 inh,Hck Nef HTS
CCCC(=O)Nc1nc(-c2ccccc2)c(CC)s1,17,0,7,-12,-7,-13
COc1cc(C(=O)OC2CSCC2NC(=O)c2ccccc2)cc(OC)c1OC (stereo not given),-17,2,24,-9,-1,17
COc1ccc(/C=C(/C#N)C(=O)Nc2cccc([N+](=O)[O-])c2)cc1C(=O)O,-4,0,-4,4,-8,17
Cc1cc(N/N=C/c2ccc(O)c(C)c2O)nc(-c2ccccc2O)n1,76*,0,12,-36,-5,1
Cc1cccc(N2CCN(C(c3ccccc3)c3nnnn3C(C)(C)C)CC2)c1C (stereo not given),75*,0,12,-4,-20,11
Cc1ccc(-n2[nH]c(C)c(/C=N/Nc3ccc([N+](=O)[O-])cc3[N+](=O)[O-])c2=O)cc1C,70*,5,27,-24,3,0
CCOc1ccc(Cc2c(Cl)nc(SC)nc2OC)cc1,46,9.4*,·,2,-6,1
COc1ccc(-c2csc3nc(-c4ccc(C)cc4)oc(=O)c23)cc1OC,10,2,3,-33,43*,42
Cc1cccc(NC(=S)NCCSc2ccc(Cl)cc2)c1,81*,8.6*,16,-29,-3,19
O=C(CSc1nc(-c2ccccc2Cl)ns1)c1ccc(Cl)cc1,34,11*,9,5,-9,0
CCOC(=O)c1cnn(-c2nc(OCC)cc(OCC)n2)c1C,9,1,3,-6,-3,4
C/C(N)=C(/C#N)C(=O)CSc1nnc(-c2ccc3c(c2)OCO3)o1,-2,1,·,1,42*,1
CCNC(=S)N/N=C/c1cn(Cc2ccccc2F)c2ccccc12,23,2,8,-4,7,-1
COc1ccc(N2C3=C(C(=O)CC(C)(C)C3)C(c3cnn(C)c3)C3=C2CC(C)(C)CC3=O)cc1,·,·,18,·,0,55*
Oc1nc(Nc2ccc(Cl)cc2Cl)sc1/C=C1\C=Nc2ccccc21,83*,7,11,10,-143,3
COc1ccc(NC(=S)Nc2ccc(OCc3ccccc3)cc2)c(OC)c1,67*,7,7,3,-3,0
COc1ccc(NC(=S)N(CCCN2CCCC2)Cc2cccn2Cc2ccc(Cl)cc2)cc1Cl,87*,3,20,-31,43*,7
CCOc1ccccc1N1CCN(C(=S)NCc2ccc(Cl)cc2)CC1,78*,6,5,-23,-11,-14
CCOc1ccc(C(=O)Nc2ccc(NC(=O)c3cccs3)cc2)cc1[N+](=O)[O-],-10,10*,9,-9,-5,4
O=c1c2cn[nH]c2nc(SCc2cc(=O)n3cc(Br)ccc3n2)n1-c1ccc(Br)cc1,3,7,14,10,-26,29
CCOc1ccc(C(=O)Nc2cc(S(=O)(=O)Nc3ccccc3Cl)ccc2N2CCOCC2)cc1,8,7,11,1,-5,2
Nc1cc(C(=O)c2cccs2)ccc1Cl,8,·,·,0,·,1
CN(C)c1cc[n+](CC(=O)N2CCCc3ccccc32)cc1,1,2,20,3,-9,5
CCOC(=O)N1CCN(C(=O)c2ccccc2CCc2ccccc2)CC1,10,2,·,1,87*,11
CS(=O)(=O)Nc1ccc(C2=NN(C(=O)c3ccco3)C(c3ccc(F)cc3)C2)cc1 (stereo not given),10,6,12,-10,-13,-11
SMILES,WT yeast gro inh,RAM inhibit,Calb biofilm kill,Arbovirus anti,NCF1 inh,Hck Nef HTS
CCC1(C)CC2(CCCN(CCC(=O)c3ccccc3)C2)CCO1 (stereo not given),-6,0,-1,2,1,-12
Cc1ccc(NC(=S)NCC(C)CSc2ccc(Cl)cc2)cc1 (stereo not given),81*,2,16,-27,·,6
CC(C)Cc1ccc(/C(=N/O)C(=O)O)s1,7,2,·,2,58*,-1
O=c1c2cnn(-c3ccc(F)cc3)c2ncn1Cc1ccccc1,0,3,8,-1,-2,1
N#C/C(=C\Nc1ccccc1O)c1nc2ccccc2o1,63*,6,21,-36,-56,3
CCCc1cc(-c2nc(N)ncc2-c2ccc3c(c2)OCCCO3)c(O)cc1OC,85*,6,·,-45,1,20
Cc1csc(=Nc2cccnc2)n1CC1CCCCC1,73*,2,16,5,-4,6
CCc1ccc(NC(=O)C(C)n2nc(C)c([N+](=O)[O-])c2C)cc1 (stereo not given),-5,2,6,4,-6,30
COC(=O)c1ccc(-c2ccco2)n1Cc1nc(-c2ccc(OC)c(OC)c2)oc1C,12,8.4*,·,-10,-30,0
CCCCNC(=O)CCCCn1c(=S)[nH]c2c([nH]c3ccc(OC)cc32)c1=O,4,3,13,-3,5,38
COC(=O)c1cccc(NC(=O)c2cccs2)c1C,-14,1,·,1,-14,2
CCOc1ccccc1N=c1oc2cc(O)ccc2cc1C(=O)NCC1CCCO1 (stereo not given),-7,0,·,11,-13,59*
Fc1ccc(CSc2nsc(SCc3ccc(F)cc3)n2)cc1,31,2,·,4,-5,0
Cc1sc2nc(C3CC3)nc(SCC(=O)N3CCCc4ccccc43)c2c1C,38,9.2*,9,-18,-31,0
CC(=O)Nc1ccc(S(=O)(=O)NCC2CCC(C(=O)NC(C)c3ccc4c(c3)OCCO4)CC2)cc1 (stereo not given),-14,2,10,1,-3,-16
O=C(CN1CCC(N2CCCCC2)CC1)N1CCOCC1,3,3,19,6,0,-6
CC(C)(C)NC(=O)COc1ccc(CNn2nnnc2N)cc1,10,1,·,9,56*,3
CCc1ccc(NC(=O)c2cc3c(C)nc4ccccc4c3o2)cc1,63*,-1,11,-10,25,29
Cc1ccc(CNC(=O)C(Cc2ccccc2)NS(=O)(=O)c2ccc(Br)s2)cc1 (stereo not given),81*,2,10,-20,-62,0
Cc1c([N+](=O)[O-])c(C(=O)N2CCCC2)nn1C,14,1,·,9,-5,0
CCCNc1nc(Cl)nc(NC(C)(C)C)n1,4,0,9,-3,2,9
CSc1nc(N2CCCC2)c2c(c1C#N)CC(C)(C)OC2,4,0,·,8,-3,0
COc1c(/C=N/NC(=O)c2ccncc2)c(CCN(C)C(C)=O)cc2c1OCO2,·,·,16,·,-1,9
Nc1cccc(-n2nncc2-c2ccccc2)c1,4,2,·,2,-18,8
O=C(c1cccs1)N1N=C(c2ccccc2)CC1c1ccccc1 (stereo not given),67*,5,·,-23,-24,1
COc1ccc(-n2nc(C(=O)NCC(=O)NCc3ccco3)c3ccccc3c2=O)cc1,-8,2,·,1,-2,0
Cc1occc1C(=O)NNC(=O)NC12CC3CC(CC(C3)C1)C2,11,3,·,4,36*,-11

# High-throughput results as filed in PubChem.
